Test results from ChEMBL document CHEMBL1125564, “Selective, centrally acting serotonin 5-HT2 antagonists. 2. Substituted 3-(4-fluorophenyl)-1H-indoles” (J Med Chem, 1992).

Experiments:
D(2) dopamine receptor = D(2) dopamine receptor (Rattus norvegicus, UniProt P61169); experiment: Displacement of [3H]spiperone from Dopamine receptor D2 rat striatal membranes; type: cell membranes, Membrane
Procedure, shortened: (§1)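 Two full concentration curves per compound, five concentrations in triplicate covering three decades. IC50 read from log-concentration curves, given as logarithmic mean of at least two determinations. Ratios beyond 3 × SD prompted extra runs, with outliers discarded.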

[1] = target: T1, Alpha-1A adrenergic receptor (Rattus norvegicus, UniProt P43140); experiment: Displacement of [3H]prazosin from Alpha-1 adrenergic receptor in whole rat brain membranes; type: cell membranes; procedure, shortened: as §1
T1 sequence (P43140 whole entry): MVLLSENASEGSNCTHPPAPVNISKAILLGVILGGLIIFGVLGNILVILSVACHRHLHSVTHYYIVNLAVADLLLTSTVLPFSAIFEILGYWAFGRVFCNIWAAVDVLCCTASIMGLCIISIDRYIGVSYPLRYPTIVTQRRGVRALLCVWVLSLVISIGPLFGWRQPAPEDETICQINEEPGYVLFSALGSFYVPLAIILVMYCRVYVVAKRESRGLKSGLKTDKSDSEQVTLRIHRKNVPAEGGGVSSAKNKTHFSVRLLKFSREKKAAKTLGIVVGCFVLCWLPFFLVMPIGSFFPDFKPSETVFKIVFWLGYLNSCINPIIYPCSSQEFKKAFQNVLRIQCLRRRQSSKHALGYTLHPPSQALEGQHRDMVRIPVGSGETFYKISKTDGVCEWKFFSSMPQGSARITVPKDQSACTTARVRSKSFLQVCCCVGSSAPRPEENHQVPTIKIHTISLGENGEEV

[2] = target: Serotonin 2 (5-HT2) receptor (Rattus norvegicus, UniProt P30994+P08909+P14842); experiment: Displacement of [3H]ketanserin from 5-hydroxytryptamine 2 receptor in rat cortical membranes; type: cell membranes, Membrane; procedure, shortened: as §1
Rattus norvegicus [3] = experiment: Compound was evaluated for the inhibition of quipazine-induced head twitches after 2 hr (administered subcutaneously); type: functional; settings: sc
Procedure, shortened: (§2)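 Male Wistar rats (Mol:Wist, SPF, 170–270 g), at least four per dose, dosed sc or po 2 or 24 h before quipazine (15 μmol/kg, sc). Head twitches counted 30–40 min after quipazine and expressed as percent of a quipazine-treated control group. ED50 by log-probit analysis.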

Rattus norvegicus [4] = experiment: Compound was evaluated for the inhibition of pergolide-induced reactions after 2 hr (administered subcutaneously); type: functional; settings: sc
Procedure, shortened: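 Male Wistar rats with unilateral 6-OHDA lesions; test compound given sc 2 h before pergolide (0.05 μmol/kg, sc) to induce contralateral circling. Each dose scored as percent of the rat's mean control sessions 1 week before and 1 week after the test, at least four rats per dose. ED50 by log-probit analysis.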

Rattus norvegicus [5] = experiment: Compound was evaluated for the inhibition of quipazine-induced head twitches after 24 hr (administered perorally); type: functional; settings: po; procedure, shortened: as §2
Rattus norvegicus [6] = experiment: Compound was evaluated for the inhibition of quipazine-induced head twitches after 24 hr (administered subcutaneously); type: functional; settings: sc; procedure, shortened: as §2

D(2) dopamine receptor, sequence (P61169 whole entry): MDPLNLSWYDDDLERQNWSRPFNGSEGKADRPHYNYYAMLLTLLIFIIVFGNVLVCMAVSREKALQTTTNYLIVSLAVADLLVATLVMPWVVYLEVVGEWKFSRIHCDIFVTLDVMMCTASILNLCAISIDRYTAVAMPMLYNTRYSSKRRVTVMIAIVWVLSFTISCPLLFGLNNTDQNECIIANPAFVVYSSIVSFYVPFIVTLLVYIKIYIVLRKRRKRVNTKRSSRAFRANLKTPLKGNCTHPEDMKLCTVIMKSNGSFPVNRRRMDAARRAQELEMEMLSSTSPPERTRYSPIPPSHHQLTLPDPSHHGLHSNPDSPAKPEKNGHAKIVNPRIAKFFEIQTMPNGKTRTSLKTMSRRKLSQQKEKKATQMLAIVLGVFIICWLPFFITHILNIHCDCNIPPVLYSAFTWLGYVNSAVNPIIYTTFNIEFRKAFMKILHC

Structure (SMILES) | IC50 (D(2) dopamine receptor) | IC50 [1] | IC50 [2] | ED50 (Rattus norvegicus [3]) | ED50 (Rattus norvegicus [4]) | ED50 (Rattus norvegicus [5]) | ED50 (Rattus norvegicus [6])
Cc1ccc2c(c1)c(-c1ccc(F)cc1)cn2N1CCN(C)CC1 |  | 500 nM | 15 nM |  |  |  | 
Cc1ccc2c(c1)c(-c1ccc(F)cc1)c(C)n2C1=CCN(CCN2CCNC2=O)CC1 |  | 1000 nM | 2.8 nM |  |  |  | 
Cc1ccc2c(c1)c(-c1ccc(F)cc1)c(C)n2C1CCN(C)CC1 |  | 2700 nM | 5.3 nM | 0.25 µmol/kg | > 30 µmol/kg | 0.046 µmol/kg | 0.028 µmol/kg
Cc1ccc2c(c1)c(-c1ccc(F)cc1)cn2C1CCN(CCNC(=O)N(C)C)CC1 |  | 89 nM | 2.3 nM |  |  |  | 
Cc1ccc2c(c1)c(-c1ccc(F)cc1)cn2C1CCN(CCN2CCN(C(C)C)C2=O)CC1 |  | 280 nM | 2.7 nM | 0.062 µmol/kg | > 18 µmol/kg | 0.019 µmol/kg | 0.014 µmol/kg
Cc1ccc2c(c1)c(-c1ccc(F)cc1)c(C)n2C1CCN(CCN2CCNC2=O)CC1 |  | 2300 nM | 3.4 nM | 0.096 µmol/kg | > 23 µmol/kg | 0.038 µmol/kg | 0.0041 µmol/kg
Cc1ccc2c(c1)c(-c1ccc(F)cc1)cn2C1CCN(C)CC1 |  | 190 nM | 4.5 nM |  |  |  | 
O=C1NCCN1CCN1CCC(n2cc(-c3ccc(F)cc3)c3cc(C(F)(F)F)ccc32)CC1 | 2500 nM | 190 nM | 9.3 nM |  |  |  | 
O=C1NCCN1CCN1CCC(c2cn(-c3ccc(F)cc3)c3ccc(Cl)cc23)CC1 [SERTINDOLE] |  | 3.4 nM |  |  |  |  | 

More lines, in order of falling IC50 [1], values ahead:

IC50 (D(2) dopamine receptor) | IC50 [1] | IC50 [2] | Structure (SMILES) | ED50 (Rattus norvegicus [3]) | ED50 (Rattus norvegicus [4]) | ED50 (Rattus norvegicus [5]) | ED50 (Rattus norvegicus [6])
 | 71 nM | 1.6 nM | Cc1ccc2c(c1)c(-c1ccc(F)cc1)cn2C1CCN(CCN2CCNC2=O)CC1 | 0.019 µmol/kg | > 24 µmol/kg | 0.0041 µmol/kg | 0.0081 µmol/kg
 | 70 nM |  | CC(C)N1CCN(CCN2CCC(c3cn(-c4ccc(F)cc4)c4cc(Cl)ccc34)CC2)C1=O |  |  |  | 
 | 67 nM | 5.7 nM | O=C1NCCN1CCN1CCC(n2cc(-c3ccc(F)cc3)c3cc(Cl)ccc32)CC1 |  |  |  | 
1200 nM | 54 nM | 2.2 nM | CNC(=O)N(C)CCN1CCC(n2cc(-c3ccc(F)cc3)c3cc(C)ccc32)CC1 | 0.036 µmol/kg | > 22 µmol/kg | 0.004 µmol/kg | 0.0021 µmol/kg
200 nM | 34 nM | 7.9 nM | Cc1cccc2c1c(-c1ccc(F)cc1)cn2C1CCN(CCN2CCNC2=O)CC1 |  |  |  | 
530 nM | 27 nM | 5.8 nM | Cc1cccc2c(-c3ccc(F)cc3)cn(C3=CCN(CCN4CCNC4=O)CC3)c12 |  |  |  | 
280 nM | 24 nM | 1.5 nM | Cc1ccc2c(c1)c(-c1ccc(F)cc1)cn2C1=CCN(CCN2CCNC2=O)CC1 |  |  |  | 
370 nM | 23 nM | 3.6 nM | Cc1cccc2c(-c3ccc(F)cc3)cn(C3CCN(CCN4CCNC4=O)CC3)c12 |  |  |  | 
 | 19 nM | 3.2 nM | O=C1NCCN1CCN1CCC(n2cc(-c3ccc(F)cc3)c3cc(F)ccc32)CC1 |  |  |  | 
 | 11 nM | 1.9 nM | O=C1NCCN1CCN1CCC(n2cc(-c3ccc(F)cc3)c3ccc(Cl)cc32)CC1 | 0.3 µmol/kg | 9.3 µmol/kg |  | 0.68 µmol/kg
 | 6.3 nM | 3.1 nM | O=C1NCCN1CCN1CCC(n2cc(-c3ccc(F)cc3)c3ccccc32)CC1 |  |  |  | 
